Measurements: ChEMBL document CHEMBL3612047, “Synthesis, antiproliferative activity and possible mechanism of action of novel 2-acetamidobenzamides bearing the 2-phenoxy functionality” (Bioorg Med Chem, 2015)
Calls of active or inactive are those of the source. No cut-off for these calls is given here.

Tests used:
K562 [1] = assay: Growth inhibition of human K562 cells incubated for 24 hrs by trypan blue dye exclusion assay; format: functional, cell-based; settings: K562, 24 h
How it was run: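 K562 cells, about 2 × 10⁵ cells/mL, precultured 24 h, then exposed 24 h to a range of compound concentrations. Viable cells counted by hemocytometer with trypan blue exclusion to derive IC₅₀.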

K562 [2] = assay: Selectivity index, ratio of IC50 for human HuDe cells to IC50 human K562 cells
How it was run: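 Index taken as the ratio of HuDe to K562 IC₅₀. For K562: about 2 × 10⁵ cells/mL, compounds added at graded concentrations, viable count by trypan blue exclusion with a hemocytometer after 24 h. For HuDe primary epidermal cells: 2 × 10⁴ cells/mL, drugs or 0.1% DMSO added 24 h after seeding, MTT read at 570 nm (690 nm blank) after 72 h.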

[3] = Growth inhibition of human NCI60 cells assessed as cell growth level at 10 uM by NCI standard protocol based method; format: functional; set-up: scale not given: the % may be the effect or the level left
How it was run: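 NCI 60-cell-line screen (leukemia, lung, colon, melanoma, renal, ovarian, brain, breast, prostate) run to the NCI standard protocol. Single high dose of 10⁻⁵ M, read as growth percent. Mean graph midpoint is the arithmetic mean over all lines tested.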

CCRF-CEM = assay: Growth inhibition of human CCRF-CEM cells by NCI standard protocol based method; format: functional
How it was run: (§1)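 NCI full 60-cell-line panel, 5-dose assay to the NCI standard protocol. GI₅₀ is the molar concentration inhibiting 50% net cell growth. Mean graph midpoint is averaged over all lines; where the effect is not reached, the highest tested concentration is used.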

HL-60(TB) = assay: Growth inhibition of human HL-60(TB) cells by NCI standard protocol based method; format: functional
How it was run: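 Tested in the NCI 60-cell-line screen under its standard protocol. A single-dose prescreen was run at 10⁻⁵ M, then a five-dose assay. GI50 is the molar concentration that inhibits net cell growth by 50%.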

[4] = Growth inhibition of human MOLT4 cells by NCI standard protocol based method; format: functional; settings: MOLT-4; how it was run: as §1
[5] = Growth inhibition of human RPMI8226 cells by NCI standard protocol based method; format: functional; settings: RPMI-8226; how it was run: as §1
SR = assay: Growth inhibition of human SR cells by NCI standard protocol based method; format: functional
How it was run: (§2)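 NCI 60-cell-line screen, standard NCI protocol. Single high dose of 10⁻⁵ M first, then a 5-dose assay across the full panel. Reported as GI₅₀, TGI and LC₅₀, the molar concentrations giving 50% net growth inhibition, total growth inhibition and 50% net cell death. Where an effect was not reached, the highest tested concentration was used.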

A549 = assay: Growth inhibition of human A549/ATCC cells by NCI standard protocol based method; format: functional; how it was run: as §1
HOP-62 = assay: Growth inhibition of human HOP62 cells by NCI standard protocol based method; format: functional; how it was run: as §1
[6] = Growth inhibition of human HOP92 cells by NCI standard protocol based method; format: functional; settings: HOP-92; how it was run: as §1
NCI-H23 = assay: Growth inhibition of human NCI-H23 cells by NCI standard protocol based method; format: functional; how it was run: as §1
NCI-H322M = assay: Growth inhibition of human NCI-H322M cells by NCI standard protocol based method; format: functional; how it was run: as §1
NCI-H460 = assay: Growth inhibition of human NCI-H460 cells by NCI standard protocol based method; format: functional; how it was run: as §1
NCI-H522 = assay: Growth inhibition of human NCI-H522 cells by NCI standard protocol based method; format: functional; how it was run: as §1
[7] = Growth inhibition of human COLO205 cells by NCI standard protocol based method; format: functional; settings: COLO 205; how it was run: as §1
[8] = Growth inhibition of human HCC2998 cells by NCI standard protocol based method; format: functional; settings: HCC 2998; how it was run: as §1
HCT-116 = assay: Growth inhibition of human HCT116 cells by NCI standard protocol based method; format: functional; how it was run: as §1
HCT-15 = assay: Growth inhibition of human HCT15 cells by NCI standard protocol based method; format: functional; how it was run: as §1
HT-29 = assay: Growth inhibition of human HT-29 cells by NCI standard protocol based method; format: functional; how it was run: as §1
KM12 = assay: Growth inhibition of human KM12 cells by NCI standard protocol based method; format: functional; how it was run: as §1
SF-268 = assay: Growth inhibition of human SF268 cells by NCI standard protocol based method; format: functional; how it was run: as §1
SNB-19 = assay: Growth inhibition of human SNB19 cells by NCI standard protocol based method; format: functional; how it was run: as §2
[9] = Growth inhibition of human LOXIMVI cells by NCI standard protocol based method; format: functional; settings: LOX IMVI; how it was run: as §1
M14 = assay: Growth inhibition of human M14 cells by NCI standard protocol based method; format: functional; how it was run: as §1
SK-MEL-2 = assay: Growth inhibition of human SK-MEL-2 cells by NCI standard protocol based method; format: functional; how it was run: as §1
SK-MEL-5 = assay: Growth inhibition of human SK-MEL-5 cells by NCI standard protocol based method; format: functional; how it was run: as §1
UACC-62 = assay: Growth inhibition of human UACC62 cells by NCI standard protocol based method; format: functional; how it was run: as §2
IGROV-1 = assay: Growth inhibition of human IGROV1 cells by NCI standard protocol based method; format: functional; how it was run: as §1
OVCAR-3 = assay: Growth inhibition of human OVCAR3 cells by NCI standard protocol based method; format: functional; how it was run: as §1
OVCAR-5 = assay: Growth inhibition of human OVCAR5 cells by NCI standard protocol based method; format: functional; how it was run: as §1
OVCAR-8 = assay: Growth inhibition of human OVCAR8 cells by NCI standard protocol based method; format: functional; how it was run: as §1
SK-OV-3 = assay: Growth inhibition of human SKOV3 cells by NCI standard protocol based method; format: functional; how it was run: as §2
A498 = assay: Growth inhibition of human A498 cells by NCI standard protocol based method; format: functional; how it was run: as §1
ACHN = assay: Growth inhibition of human ACHN cells by NCI standard protocol based method; format: functional; how it was run: as §1
CAKI-1 = assay: Growth inhibition of human CAKI-1 cells by NCI standard protocol based method; format: functional; how it was run: as §1
TK-10 = assay: Growth inhibition of human TK10 cells by NCI standard protocol based method; format: functional; how it was run: as §2
UO-31 = assay: Growth inhibition of human UO31 cells by NCI standard protocol based method; format: functional; how it was run: as §2
PC-3 = assay: Growth inhibition of human PC3 cells by NCI standard protocol based method; format: functional; how it was run: as §1
DU-145 = assay: Growth inhibition of human DU145 cells by NCI standard protocol based method; format: functional; how it was run: as §1
MCF7 = assay: Growth inhibition of human MCF7 cells by NCI standard protocol based method; format: functional; how it was run: as §1
MDA-MB-231 = assay: Growth inhibition of human MDA-MB-231 cells by NCI standard protocol based method; format: functional; how it was run: as §1
T47D = assay: Growth inhibition of human T47D cells by NCI standard protocol based method; format: functional; how it was run: as §2
MDA-MB-468 = assay: Growth inhibition of human MDA-MB-468 cells by NCI standard protocol based method; format: functional; how it was run: as §1
[10] = Growth inhibition of human NCI60 cells by NCI standard protocol based method; format: functional; settings: for TGI: read-out: pTGI (converted); how it was run: as §1
K562 [11] = assay: Induction of mitotic arrest in human K562 cells; format: functional, cell-based
UACC-257 = assay: Growth inhibition of human UACC257 cells by NCI standard protocol based method; format: functional; how it was run: as §2

NC(=O)c1cc(Cl)ccc1NC(=O)COc1ccccc1
IC50 (K562 [1]): 1.3 µM | Ratio IC50 (K562 [2]): 621.38 | Activity [3]: 46.4% | GI50 (CCRF-CEM): 3.07 µM | GI50 (HL-60(TB)): 3.29 µM | GI50 [4]: 8.14 µM | GI50 [5]: 4.33 µM | GI50 (SR): 0.777 µM | GI50 (A549): 7.06 µM | GI50 (HOP-62): 5.88 µM | GI50 [6]: 5.7 µM | GI50 (NCI-H23): 5.9 µM | GI50 (NCI-H322M): 7.09 µM | GI50 (NCI-H460): 3 µM | GI50 (NCI-H522): 3.78 µM | GI50 [7]: 2.51 µM | GI50 [8]: 12.1 µM | GI50 (HCT-116): 2.72 µM | GI50 (HCT-15): 1.57 µM | GI50 (HT-29): 1.74 µM | GI50 (KM12): 2.13 µM | GI50 (SF-268): 9.89 µM | GI50 (SNB-19): 11.7 µM | GI50 [9]: 8.33 µM | GI50 (M14): 2.21 µM | GI50 (SK-MEL-2): 5.08 µM | GI50 (SK-MEL-5): 7.45 µM | GI50 (UACC-62): 5.42 µM | GI50 (IGROV-1): 5.6 µM | GI50 (OVCAR-3): 2.3 µM | GI50 (OVCAR-5): 3.86 µM | GI50 (OVCAR-8): 7.06 µM | GI50 (SK-OV-3): 8.15 µM | GI50 (A498): 1.41 µM | GI50 (ACHN): 10.7 µM | GI50 (CAKI-1): 4.18 µM | GI50 (TK-10): 63.8 µM | GI50 (UO-31): 17.5 µM | GI50 (PC-3): 3.22 µM | GI50 (DU-145): 6.01 µM | GI50 (MCF7): 1.81 µM | GI50 (MDA-MB-231): 9.01 µM | GI50 (T47D): 6.87 µM | GI50 (MDA-MB-468): 1.74 µM | GI50 [10]: 4.9 µM | LC50 [10]: 100 µM | TGI [10]: 72.4 µM | Activity (K562 [11]): Active

COc1cc(NC(=O)COc2ccccc2)c(C(N)=O)cc1OC
IC50 (K562 [1]): 0.58 µM | Ratio IC50 (K562 [2]): 280.52 | Activity [3]: 27.38% | GI50 (CCRF-CEM): 0.562 µM | GI50 (HL-60(TB)): 0.293 µM | GI50 [4]: 2.91 µM | GI50 [5]: 2.27 µM | GI50 (SR): 0.515 µM | GI50 (A549): 0.917 µM | GI50 (HOP-62): 1.75 µM | GI50 [6]: 17.7 µM | GI50 (NCI-H23): 1.32 µM | GI50 (NCI-H322M): 5.77 µM | GI50 (NCI-H460): 0.529 µM | GI50 (NCI-H522): 0.41 µM | GI50 [7]: 0.453 µM | GI50 [8]: 3.33 µM | GI50 (HCT-116): 0.62 µM | GI50 (HCT-15): 0.804 µM | GI50 (HT-29): 0.437 µM | GI50 (KM12): 0.443 µM | GI50 (SF-268): 6.77 µM | GI50 (SNB-19): 3.31 µM | GI50 [9]: 1.81 µM | GI50 (M14): 4 µM | GI50 (SK-MEL-2): 0.203 µM | GI50 (SK-MEL-5): 0.766 µM | GI50 (UACC-257): > 100 µM | GI50 (UACC-62): 2.52 µM | GI50 (IGROV-1): 4.07 µM | GI50 (OVCAR-3): 0.472 µM | GI50 (OVCAR-5): 15 µM | GI50 (OVCAR-8): 3.01 µM | GI50 (SK-OV-3): 3.58 µM | GI50 (A498): 2.77 µM | GI50 (ACHN): 8.12 µM | GI50 (CAKI-1): 3.8 µM | GI50 (TK-10): 14.4 µM | GI50 (UO-31): 13.5 µM | GI50 (PC-3): 2.23 µM | GI50 (DU-145): 0.914 µM | GI50 (MCF7): 0.661 µM | GI50 (MDA-MB-231): 2.39 µM | GI50 (T47D): 3.46 µM | GI50 (MDA-MB-468): 0.848 µM | GI50 [10]: 1.95 µM | LC50 [10]: 93.3 µM | TGI [10]: 49 µM | Activity (K562 [11]): Active
